Assay results: ChEMBL document CHEMBL1141857, “Lichen metabolites. 1. Inhibitory action against leukotriene B4 biosynthesis by a non-redox mechanism” (J Nat Prod, 1999)

Experiments:
PMNL = assay: Inhibition of LTB4 biosynthesis in A-23187-stimulated bovine PMNL cells; type: functional, cell-based; conditions: Bos taurus
In short: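 Bovine PMNL (10^7 cells/mL) preincubated with compound 15 min at 37 °C, then stimulated with Ca-ionophore. LTB4 and 5-HETE released after 10 min quantified by reversed-phase HPLC. Inhibition = (1 − test/control) × 100, test n = 3, control n = 6–8. IC50 interpolated from log concentration–response plot using ≥4 concentrations spanning 50%.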

[1] = Prooxidant activity assessed as hydroxyl radical formation at 75 uM measured as malondialdehyde per mmol of deoxyribose by deoxyribose assay; type: functional
In short: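 Final mixture: 2 mM 2-deoxy-D-ribose, 0.1 mM FeCl3, 30 mM KH2PO4-KOH pH 7.4, 75 μM compound, acetonitrile vehicle controls; 2 h at 37 °C with shaking. TCA and TBA added, heated 100 °C 15 min, butanol-extracted, A532 read. Calibrated against MDA from tetraethoxypropane; reported as μmol MDA/mmol deoxyribose, n = 3.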

[2] = Inhibition of AAPH-induced lipid peroxidation in bovine brain phospholipid liposome; type: functional, tissue-based, Bos taurus
In short: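 Bovine brain phospholipid liposomes (1 mg/mL final) in 30 mM KH2PO4-KOH buffer, pH 7.4, with 10 mM AAPH and test compound at variable concentrations (acetone vehicle). Incubated 1 h at 37 °C with shaking. BHT, HCl and TBA then added; TBA-reactive material extracted into butanol and read at 532 nm against an MDA standard.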

[3] = tested on: Radical scavenging activity; assay: Antioxidant activity assessed as DPPH radical scavenging activity at equimolar amount of compound; type: functional
In short: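 Test compound and DPPH mixed at equal concentrations (each […] as printed) in acetone–PBS 1:1 v/v. DPPH reduction followed spectrophotometrically at 516 nm. Reciprocal DPPH concentration plotted against time; second-order rate constant taken from slope, mean of n = 3–6.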

| SMILES | IC50 (PMNL) | Activity [1] | IC50 [2] | Activity [3] |
| --- | --- | --- | --- | --- |
| CC(Cc1ccc(O)c(O)c1)C(C)Cc1ccc(O)c(O)c1 (centres undefined) [NORDIHYDROGUAIARETIC ACID] | 0.4 µM | 0.23 µmol | 2 µM | > 100 M⁻¹ s⁻¹ |
| COc1cc(C)c(C(=O)Oc2cc(C)c(C(=O)O)c(O)c2C)c(OC)c1C [DIFFRACTAIC ACID] | 8 µM | 0.12 µmol | > 200 µM | < 1 M⁻¹ s⁻¹ |
| CC(=O)C1=C(O)C=C2Oc3c(C(C)=O)c(O)c(C)c(O)c3[C@@]2(C)C1=O [(+)-USNIC ACID] | 42 µM | 1.47 µmol | > 200 µM | < 1 M⁻¹ s⁻¹ |
| COC(=O)c1c(C)cc(O)c(C)c1O [ATRARIC ACID] | > 60 µM | 1.43 µmol | > 200 µM | 5.95 M⁻¹ s⁻¹ |
| C=C1C(=O)O[C@@H](CCCCCCCCCCCCC)[C@@H]1C(=O)O [PROTOLICHESTERINIC ACID] | 9 µM | 0.08 µmol | > 200 µM | < 1 M⁻¹ s⁻¹ |
| CCOC(=O)c1c(C)cc(O)c(C=O)c1O [ETHYL HEMATOMMATE] | 40 µM | 0.3 µmol | > 200 µM | 12.2 M⁻¹ s⁻¹ |
| COC(=O)c1c(C)cc(OC(=O)c2c(C)cc(O)c(C=O)c2O)c(C)c1O [ATRANORIN] | 6 µM | 0 µmol | > 200 µM | 11.5 M⁻¹ s⁻¹ |
| O=C1c2c(O)cccc2Cc2cccc(O)c21 [ANTHRALIN] |  |  | 79 µM | 24.2 M⁻¹ s⁻¹ |
| Cc1cc(OC(=O)c2c(C)cc(OC(=O)c3c(C)cc(O)cc3O)cc2O)cc(O)c1C(=O)O [GYROPHORIC ACID] | > 60 µM | 0.12 µmol | > 200 µM | 3.63 M⁻¹ s⁻¹ |
